# ChEMBL document CHEMBL1125327, “Conformationally restricted deltorphin analogues” (J Med Chem, 1992)
# Positions of bridges follow the written chain, without caps; N, C: chain ends. Non-standard residues stand in square brackets, D forms with d. Residues, ends and D or L forms follow the SMILES beside them. Tic = O=C(O)[C@@H]1Cc2ccccc2CN1; Aic = NC1(C(=O)O)Cc2ccccc2C1; Nle = CCCC[C@H](N)C(=O)O
# Columns and labels:
# Mu-type opioid receptor [1] = target: Mu-type opioid receptor (Cavia porcellus, UniProt P97266); assay: Inhibition of electrically evoked contractions in Guinea pig ileum; type: functional, tissue-based
# Mu-type opioid receptor (Cavia porcellus, UniProt P97266), sequence (P97266 whole entry): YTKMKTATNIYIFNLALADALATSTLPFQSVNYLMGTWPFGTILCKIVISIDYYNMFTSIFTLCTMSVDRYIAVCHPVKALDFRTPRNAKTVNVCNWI
# In short: (§1)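 Isolated guinea pig ileum or mouse vas deferens, electrically stimulated; agonist IC50 taken as inhibition of evoked contractions from log dose–response curves. A [Leu5]enkephalin standard curve was run on each preparation and test IC50 values normalised to it. Antagonist Ke derived from IC50 ratio with and without a fixed antagonist concentration.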
# Mu-type opioid receptor [2] = target: T1, Mu-type opioid receptor (Rattus norvegicus, UniProt P33535); assay: Inhibition of [3H]- ]DAMGO binding to mu receptor from rat brain membrane
# T1 sequence (P33535 whole entry): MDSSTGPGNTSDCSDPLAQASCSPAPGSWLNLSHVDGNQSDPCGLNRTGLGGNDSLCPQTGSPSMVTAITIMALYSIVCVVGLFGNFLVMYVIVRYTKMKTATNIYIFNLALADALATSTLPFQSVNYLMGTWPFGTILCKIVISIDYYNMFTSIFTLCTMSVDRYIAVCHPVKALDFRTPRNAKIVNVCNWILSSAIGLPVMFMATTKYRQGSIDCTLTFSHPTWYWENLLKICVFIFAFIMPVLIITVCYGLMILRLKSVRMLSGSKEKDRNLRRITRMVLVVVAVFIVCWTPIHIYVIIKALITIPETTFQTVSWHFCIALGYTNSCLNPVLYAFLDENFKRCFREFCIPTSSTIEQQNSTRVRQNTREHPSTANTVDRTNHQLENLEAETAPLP
# In short: (§2)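 Displacement of 0.72 nM [3H]DAMGO from rat brain membranes; 2 h incubation at 0 °C. IC50 read from log dose–displacement curves; Ki calculated by Cheng–Prusoff equation using Kd 1.3 nM for [3H]DAMGO.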
# [3] = target: T2, Delta-type opioid receptor (Rattus norvegicus, UniProt P33533); assay: Inhibition of [3H]- ]DSLET binding to delta receptor from rat brain membrane
# T2 sequence (P33533 whole entry): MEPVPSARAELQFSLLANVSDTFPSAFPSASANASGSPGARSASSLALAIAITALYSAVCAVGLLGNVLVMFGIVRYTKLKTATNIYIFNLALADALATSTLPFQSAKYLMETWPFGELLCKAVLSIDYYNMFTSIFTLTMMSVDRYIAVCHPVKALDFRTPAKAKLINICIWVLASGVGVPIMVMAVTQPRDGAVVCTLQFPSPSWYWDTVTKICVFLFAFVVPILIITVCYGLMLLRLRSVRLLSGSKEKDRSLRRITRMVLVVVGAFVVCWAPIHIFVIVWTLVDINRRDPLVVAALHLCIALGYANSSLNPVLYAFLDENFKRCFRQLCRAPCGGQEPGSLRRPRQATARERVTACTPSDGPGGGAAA
# In short: (§3)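 Displacement of 0.78 nM [3H]DSLET from rat brain membrane preparations, incubated 2 h at 0 °C. IC50 from log dose–displacement curves, converted to Ki via Cheng–Prusoff with a [3H]DSLET Kd of 2.6 nM.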
# [4] = target: T3, Delta-type opioid receptor (Mus musculus, UniProt P32300); assay: (§4) Inhibition of electrically evoked contractions in mouse vas deferens; type: functional
# T3 sequence (P32300 whole entry): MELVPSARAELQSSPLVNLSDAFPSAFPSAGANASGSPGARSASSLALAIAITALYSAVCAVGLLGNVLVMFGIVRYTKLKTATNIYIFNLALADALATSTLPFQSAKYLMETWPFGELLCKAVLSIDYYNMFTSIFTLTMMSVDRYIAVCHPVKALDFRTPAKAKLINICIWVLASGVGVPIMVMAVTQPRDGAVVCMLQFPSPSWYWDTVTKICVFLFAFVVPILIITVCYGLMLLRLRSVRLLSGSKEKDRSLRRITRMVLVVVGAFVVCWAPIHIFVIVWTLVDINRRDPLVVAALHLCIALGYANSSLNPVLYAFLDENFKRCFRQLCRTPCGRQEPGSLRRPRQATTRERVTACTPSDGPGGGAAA
# [5] = target: T3, Delta-type opioid receptor; assay: as §4; type: functional; in short: as §1; remark: listed apart in the source
# [6] = target: T2, Delta-type opioid receptor; assay: Inhibition of [3H]- ]DSLET binding to Opioid receptor delta 1 from rat brain membrane; in short: as §3
# Mu-type opioid receptor [7] = target: T1, Mu-type opioid receptor; assay: (§5) Inhibition of [3H]- ]DAMGO binding to Opioid receptor mu 1 from rat brain membrane; in short: as §2
# [8] = target: T2, Delta-type opioid receptor; assay: Inhibition of [3H]- ]DSLET binding to opioid receptor delta from rat brain membrane; in short: as §3
# Mu-type opioid receptor [9] = target: T1, Mu-type opioid receptor; assay: Inhibition of [3H]- ]DAMGO binding to opioid receptor mu from rat brain membrane
# Mu-type opioid receptor [10] = target: T1, Mu-type opioid receptor; assay: as §5; in short: as §2; remark: listed apart in the source
Compound,IC50 (Mu-type opioid receptor [1]) [nM],Ki (Mu-type opioid receptor [2]) [nM],Ki [3] [nM],IC50 [4] [nM],IC50 [5] [nM],Ki [6] [nM],Ki (Mu-type opioid receptor [7]) [nM],Ki [8] [nM],Ki (Mu-type opioid receptor [9]) [nM],Ki (Mu-type opioid receptor [10]) [nM]
CC(C)[C@@H]1NC(=O)[C@@H](NC(=O)[C@H](Cc2ccccc2)NC(=O)CNC(=O)[C@@H](N)Cc2ccc(O)cc2)CCC(=O)NCCCC[C@@H](C(N)=O)NC(=O)[C@H](C(C)C)NC1=O (H-YGFEVVK-NH2; lactam 4-7),3880,955,724,919,,,,,,
CCCC[C@H](NC(=O)[C@H](CC(C)C)NC(=O)[C@H](Cc1cnc[nH]1)NC(=O)[C@H](Cc1ccccc1)NC(=O)[C@@H](CCCC)NC(=O)[C@@H](N)Cc1ccc(O)cc1)C(=O)N[C@@H](CC(=O)O)C(N)=O,241,117,0.665,,0.712,,,,,
CC(C)[C@H](NC(=O)[C@H](CC(=O)O)NC(=O)[C@H](Cc1ccccc1)NC(=O)[C@@H]1Cc2ccccc2CN1C(=O)[C@@H](N)Cc1ccc(O)cc1)C(=O)N[C@H](C(=O)NCC(N)=O)C(C)C (H-Y[Tic]FDVVG-NH2),> 65000,,,22.8,,6.49,9230,,,
CSCC[C@H](NC(=O)[C@H](CC(C)C)NC(=O)[C@H](Cc1cnc[nH]1)NC(=O)[C@H](Cc1ccccc1)NC(=O)[C@@H](CCSC)NC(=O)[C@@H](N)Cc1ccc(O)cc1)C(=O)N[C@@H](CC(=O)O)C(N)=O (stereo in doubt; 12) [DELTORPHIN A],281,415,2.13,0.695,,,,,,
CC(C)[C@H](NC(=O)[C@H](CC(=O)O)NC(=O)[C@H](Cc1ccccc1)NC(=O)[C@@H](C)NC(=O)[C@@H](N)Cc1ccc(O)cc1)C(=O)N[C@H](C(=O)NCC(N)=O)C(C)C [DELTORPHIN C],854,,,,,,,1.44,262,
CC(C)[C@H](NC(=O)[C@H](CC(=O)O)NC(=O)[C@@H]1Cc2ccccc2CN1C(=O)[C@@H](C)NC(=O)[C@@H](N)Cc1ccc(O)cc1)C(=O)N[C@H](C(=O)NCC(N)=O)C(C)C (H-Y[dA][Tic]DVVG-NH2),14500,,,481,,,15200,,,4960
CC(C)[C@H](NC(=O)[C@H](CC(=O)O)NC(=O)C1(NC(=O)[C@@H](C)NC(=O)[C@@H](N)Cc2ccc(O)cc2)Cc2ccccc2C1)C(=O)N[C@H](C(=O)NCC(N)=O)C(C)C (H-Y[dA][Aic]DVVG-NH2),290,,,0.0803,,4.96,207,,,
CC(C)[C@@H]1NC(=O)[C@H](CC(=O)O)NC(=O)[C@H](Cc2ccccc2)NC(=O)[C@H](NC(=O)[C@@H](N)Cc2ccc(O)cc2)CCCCNC(=O)CC[C@@H](C(N)=O)NC(=O)[C@H](C(C)C)NC1=O,380,891,248,17.3,,,,,,
CSCC[C@H](NC(=O)[C@H](CC(C)C)NC(=O)[C@H](Cc1cnc[nH]1)NC(=O)[C@H](Cc1ccccc1)NC(=O)[C@@H](CCSC)NC(=O)[C@@H](N)Cc1ccc(O)cc1)C(=O)N[C@@H](CC(=O)O)C(N)=O (stereo in doubt; 7) [DELTORPHIN A],4420,143,290,98.3,,,,,,
CCCC[C@H](NC(=O)[C@H](CC(C)C)NC(=O)[C@H](Cc1ccccc1)NC(=O)[C@H](Cc1ccccc1)NC(=O)[C@@H]1Cc2ccccc2CN1C(=O)[C@@H](N)Cc1ccc(O)cc1)C(=O)N[C@@H](CC(=O)O)C(N)=O (H-Y[Tic]FFL[Nle]D-NH2),> 10000,,,> 10000,,8.27,4150,,,
CC(C)[C@H](NC(=O)[C@H](CC(=O)O)NC(=O)C1(NC(=O)[C@@H](C)NC(=O)[C@@H](N)Cc2ccc(O)cc2)CCc2ccccc2C1)C(=O)N[C@H](C(=O)NCC(N)=O)C(C)C (stereo in doubt; 2),1820,,,0.115,,5.36,671,,,
CC(C)[C@@H]1NC(=O)[C@@H](NC(=O)[C@H](Cc2ccccc2)NC(=O)[C@@H](C)NC(=O)[C@@H](N)Cc2ccc(O)cc2)CC(=O)NCCC[C@@H](C(N)=O)NC(=O)[C@H](C(C)C)NC1=O,251,338,562,90.5,,,,,,
CC(C)[C@H](NC(=O)[C@H](CC(=O)O)NC(=O)C1(NC(=O)[C@@H](C)NC(=O)[C@@H](N)Cc2ccc(O)cc2)CCc2ccccc2C1)C(=O)N[C@H](C(=O)NCC(N)=O)C(C)C (stereo in doubt; 3),1380,,,0.163,,,,6.52,1410,
CC(C)[C@H](NC(=O)[C@H](CC(=O)O)NC(=O)[C@@H](Cc1ccccc1)NC(=O)[C@@H](C)NC(=O)[C@@H](N)Cc1ccc(O)cc1)C(=O)N[C@H](C(=O)NCC(N)=O)C(C)C,11900,,,,,67.2,8650,,,
CC(C)[C@H](NC(=O)[C@@H]1CCC(=O)NCCCC[C@@H](NC(=O)[C@@H](N)Cc2ccc(O)cc2)C(=O)N[C@@H](Cc2ccccc2)C(=O)N1)C(=O)N[C@H](C(=O)NCC(N)=O)C(C)C,102,17.5,3.66,0.467,,,,,,
